ChEMBL document CHEMBL1177660, “Discovery of novel purine derivatives with potent and selective inhibitory activity against c-Src tyrosine kinase” (Bioorg Med Chem, 2010)

What was measured:
[1] = target: T1, Proto-oncogene tyrosine-protein kinase Src (Homo sapiens, UniProt P12931); test: Inhibition cSRC
[2] = target: T1, Proto-oncogene tyrosine-protein kinase Src; test: Inhibition cSRC at 10 uM
Method in brief: (§1)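 Purified kinases assayed by ELISA on wells coated with 20 µg/mL poly(Glu,Tyr)4:1. Detected with PY99 anti-phosphotyrosine, HRP anti-mouse IgG and o-phenylenediamine; A492.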

[3] = target: Fibroblast growth factor receptor 1 (Homo sapiens) (UniProt P11362); test: Inhibition FGFR1 at 10 uM; method in brief: as §1
[4] = target: Vascular endothelial growth factor receptor 2 (Homo sapiens) (UniProt P35968); test: Inhibition KDR at 10 uM; method in brief: as §1
[5] = target: Receptor tyrosine-protein kinase erbB-2 (Homo sapiens) (UniProt P04626); test: Inhibition ErbB2 at 10 uM; method in brief: as §1
[6] = target: Platelet-derived growth factor receptor beta (Homo sapiens) (UniProt P09619); test: Inhibition PDGFRbeta at 10 uM; method in brief: as §1
[7] = target: T2, Ephrin type-B receptor 2 (Homo sapiens) (UniProt P29323); test: Inhibition EphB2 at 10 uM; method in brief: as §1
T2 sequence (whole entry): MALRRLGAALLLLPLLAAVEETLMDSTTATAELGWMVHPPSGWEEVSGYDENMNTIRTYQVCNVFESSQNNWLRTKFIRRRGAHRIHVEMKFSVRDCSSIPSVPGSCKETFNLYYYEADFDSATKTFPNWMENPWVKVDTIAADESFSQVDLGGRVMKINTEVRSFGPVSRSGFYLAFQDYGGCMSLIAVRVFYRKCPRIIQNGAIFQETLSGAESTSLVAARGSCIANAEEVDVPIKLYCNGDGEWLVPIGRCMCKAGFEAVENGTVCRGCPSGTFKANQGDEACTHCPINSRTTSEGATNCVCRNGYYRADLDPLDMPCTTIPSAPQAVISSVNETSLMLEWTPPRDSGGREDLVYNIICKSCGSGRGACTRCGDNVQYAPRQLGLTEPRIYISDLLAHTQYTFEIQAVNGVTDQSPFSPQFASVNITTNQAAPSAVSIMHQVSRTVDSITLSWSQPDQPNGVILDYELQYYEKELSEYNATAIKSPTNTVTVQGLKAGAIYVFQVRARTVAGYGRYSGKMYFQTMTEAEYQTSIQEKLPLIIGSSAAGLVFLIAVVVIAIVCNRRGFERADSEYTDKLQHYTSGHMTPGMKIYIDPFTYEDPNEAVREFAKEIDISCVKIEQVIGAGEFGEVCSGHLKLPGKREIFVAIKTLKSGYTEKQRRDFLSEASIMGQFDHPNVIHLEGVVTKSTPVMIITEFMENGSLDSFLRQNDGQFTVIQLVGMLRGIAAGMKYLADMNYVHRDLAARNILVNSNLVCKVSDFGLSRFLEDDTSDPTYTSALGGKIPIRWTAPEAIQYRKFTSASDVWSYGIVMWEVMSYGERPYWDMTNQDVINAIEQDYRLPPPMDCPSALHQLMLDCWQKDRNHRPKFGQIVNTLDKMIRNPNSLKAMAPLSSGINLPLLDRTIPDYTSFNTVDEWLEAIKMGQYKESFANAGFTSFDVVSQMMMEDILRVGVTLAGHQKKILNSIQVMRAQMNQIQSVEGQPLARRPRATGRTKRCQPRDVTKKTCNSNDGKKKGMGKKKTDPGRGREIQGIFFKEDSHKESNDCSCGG

[8] = target: Hepatocyte growth factor receptor (Homo sapiens) (UniProt P08581); details: 10 uM
[9] = target: Vascular endothelial growth factor receptor 1 (Homo sapiens) (UniProt P17948); test: Inhibition VEGFR1 at 10 uM; method in brief: as §1
[10] = target: Focal adhesion kinase 1 (Homo sapiens) (UniProt Q05397); test: Inhibition of FAK phosphorylation in human MDA-MB-231 cells by Western blotting; assay type: cell-based
Method in brief: (§2)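 MDA-MB-231 cells, 4.5×10^5 per well, plated overnight. Then exposed for 24 h to 1, 3 or 10 µM compound or DMSO alone. Western blot probed p-Src (Tyr416), total Src, p-FAK (Tyr861), FAK and GAPDH. Three independent blots.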

[11] = test system: MDA-MB-231; test: Antiproliferative activity against human MDA-MB-231 cells assessed as viability after 24 hrs by MTT assay; assay type: functional
Method in brief: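 MDA-MB-231 cells (ATCC; L15 medium, 10% FBS, 37 °C, 5% CO2) exposed to test concentrations for 24 h; viability scored by MTT.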

[12] = target: T3, Mast/stem cell growth factor receptor Kit (Homo sapiens, UniProt P10721); test: Inhibition kit at 10 uM; method in brief: as §1
[13] = target: T1, Proto-oncogene tyrosine-protein kinase Src; test: Inhibition of human SRC-mediated migration of human MDA-MB-231 cells by wound-healing assay
[14] = target: T4, Tyrosine-protein kinase ABL1 (Homo sapiens, UniProt P00519); test: Inhibition cABl at 10 uM; method in brief: as §1
[15] = target: Ephrin type-A receptor 2 (Homo sapiens) (UniProt P29317); test: Inhibition EphA2 at 10 uM; method in brief: as §1
[16] = target: Fibroblast growth factor receptor 2 (Homo sapiens) (UniProt P21802); details: 10 uM
[17] = target: T4, Tyrosine-protein kinase ABL1; test: Inhibition cABl; method in brief: as §1
[18] = target: T1, Proto-oncogene tyrosine-protein kinase Src; test: Inhibition of human SRC-mediated invasion of human MDA-MB-231 cells; assay type: cell-based
Method in brief: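 Matrigel-coated (1 mg/mL) Transwell filters, 8 lm pores, with 10% FBS in the lower chamber. MDA-MB-231 cells and compound or DMSO were added together to the upper chamber and invaded 18 h at 37 °C. Non-invaded cells were removed. Invaded cells were stained with crystal violet, extracted with 10% acetic acid and read at 595 nm. Mean of three experiments, SD.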

[19] = target: T1, Proto-oncogene tyrosine-protein kinase Src; test: Inhibition of SRC phosphorylation in human MDA-MB-231 cells; assay type: cell-based; method in brief: as §2
[20] = target: T3, Mast/stem cell growth factor receptor Kit; test: Inhibition kit; method in brief: as §1

T1 sequence (P12931 2-536 limits assumed): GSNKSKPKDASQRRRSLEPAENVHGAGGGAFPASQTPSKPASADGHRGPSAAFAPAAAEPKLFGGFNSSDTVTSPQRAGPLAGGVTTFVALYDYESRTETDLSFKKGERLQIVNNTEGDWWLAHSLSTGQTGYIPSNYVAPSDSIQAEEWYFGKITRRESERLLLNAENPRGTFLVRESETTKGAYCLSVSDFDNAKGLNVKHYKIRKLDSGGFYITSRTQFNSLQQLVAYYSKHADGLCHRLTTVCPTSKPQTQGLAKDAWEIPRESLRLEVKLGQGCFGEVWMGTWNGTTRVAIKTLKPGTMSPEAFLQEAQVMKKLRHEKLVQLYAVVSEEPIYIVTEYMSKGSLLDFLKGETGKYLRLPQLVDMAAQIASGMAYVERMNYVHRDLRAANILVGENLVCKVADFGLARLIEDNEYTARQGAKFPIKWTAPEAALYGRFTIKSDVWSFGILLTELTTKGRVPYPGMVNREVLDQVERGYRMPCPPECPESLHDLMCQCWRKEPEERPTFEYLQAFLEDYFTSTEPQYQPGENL
T4 sequence (P00519 whole entry): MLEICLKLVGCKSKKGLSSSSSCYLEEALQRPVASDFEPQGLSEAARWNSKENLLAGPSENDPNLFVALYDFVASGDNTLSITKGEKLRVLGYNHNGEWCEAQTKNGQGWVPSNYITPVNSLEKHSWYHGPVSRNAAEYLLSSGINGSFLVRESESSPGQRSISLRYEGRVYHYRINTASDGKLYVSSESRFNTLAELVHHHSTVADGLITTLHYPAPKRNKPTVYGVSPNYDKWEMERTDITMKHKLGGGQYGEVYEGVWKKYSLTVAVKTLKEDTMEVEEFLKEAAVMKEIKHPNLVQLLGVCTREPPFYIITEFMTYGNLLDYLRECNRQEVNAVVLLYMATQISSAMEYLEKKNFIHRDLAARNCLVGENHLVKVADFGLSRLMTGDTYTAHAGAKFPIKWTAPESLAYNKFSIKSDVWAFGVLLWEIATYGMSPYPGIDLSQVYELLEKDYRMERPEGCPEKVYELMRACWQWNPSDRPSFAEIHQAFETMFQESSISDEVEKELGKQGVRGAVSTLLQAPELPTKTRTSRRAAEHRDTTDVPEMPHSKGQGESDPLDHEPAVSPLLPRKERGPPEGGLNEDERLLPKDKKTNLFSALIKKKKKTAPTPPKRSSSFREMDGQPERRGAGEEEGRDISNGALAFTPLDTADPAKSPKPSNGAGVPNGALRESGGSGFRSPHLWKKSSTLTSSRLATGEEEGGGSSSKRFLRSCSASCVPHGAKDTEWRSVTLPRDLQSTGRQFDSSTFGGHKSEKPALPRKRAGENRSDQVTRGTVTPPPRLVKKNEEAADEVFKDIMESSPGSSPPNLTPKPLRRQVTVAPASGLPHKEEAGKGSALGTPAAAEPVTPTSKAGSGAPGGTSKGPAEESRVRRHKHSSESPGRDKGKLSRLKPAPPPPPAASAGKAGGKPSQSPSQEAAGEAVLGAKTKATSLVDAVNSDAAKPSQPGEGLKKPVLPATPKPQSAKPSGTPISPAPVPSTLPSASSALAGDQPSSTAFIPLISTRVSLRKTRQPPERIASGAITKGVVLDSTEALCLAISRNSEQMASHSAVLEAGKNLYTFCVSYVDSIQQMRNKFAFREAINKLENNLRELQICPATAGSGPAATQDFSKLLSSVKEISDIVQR
T3 sequence (P10721 whole entry): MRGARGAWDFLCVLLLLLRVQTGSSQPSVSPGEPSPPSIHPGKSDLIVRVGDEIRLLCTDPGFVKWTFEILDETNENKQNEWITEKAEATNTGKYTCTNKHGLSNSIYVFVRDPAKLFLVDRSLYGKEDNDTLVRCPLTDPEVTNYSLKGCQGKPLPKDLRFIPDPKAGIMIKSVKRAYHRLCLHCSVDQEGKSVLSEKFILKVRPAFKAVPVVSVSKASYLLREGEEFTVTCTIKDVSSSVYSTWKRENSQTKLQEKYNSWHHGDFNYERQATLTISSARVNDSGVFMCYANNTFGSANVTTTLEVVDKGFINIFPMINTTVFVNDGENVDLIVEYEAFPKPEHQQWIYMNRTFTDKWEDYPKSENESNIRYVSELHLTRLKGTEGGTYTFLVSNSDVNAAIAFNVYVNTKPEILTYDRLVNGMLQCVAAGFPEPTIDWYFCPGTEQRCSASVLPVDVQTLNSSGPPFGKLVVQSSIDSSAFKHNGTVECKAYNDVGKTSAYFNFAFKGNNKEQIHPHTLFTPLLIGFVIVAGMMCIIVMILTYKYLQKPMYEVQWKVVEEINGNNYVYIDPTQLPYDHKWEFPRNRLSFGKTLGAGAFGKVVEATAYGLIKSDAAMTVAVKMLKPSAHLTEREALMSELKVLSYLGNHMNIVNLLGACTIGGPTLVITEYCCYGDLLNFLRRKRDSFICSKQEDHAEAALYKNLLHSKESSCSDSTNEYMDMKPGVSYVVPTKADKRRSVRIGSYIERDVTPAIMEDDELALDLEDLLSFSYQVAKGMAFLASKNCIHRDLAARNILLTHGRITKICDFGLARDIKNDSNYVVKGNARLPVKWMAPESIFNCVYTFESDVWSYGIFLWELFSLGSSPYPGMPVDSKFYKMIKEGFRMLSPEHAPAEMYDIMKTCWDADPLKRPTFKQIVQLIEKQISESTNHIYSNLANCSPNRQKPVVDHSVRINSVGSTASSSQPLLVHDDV
Chain of Hepatocyte growth factor receptor (Homo sapiens) (P08581 whole entry): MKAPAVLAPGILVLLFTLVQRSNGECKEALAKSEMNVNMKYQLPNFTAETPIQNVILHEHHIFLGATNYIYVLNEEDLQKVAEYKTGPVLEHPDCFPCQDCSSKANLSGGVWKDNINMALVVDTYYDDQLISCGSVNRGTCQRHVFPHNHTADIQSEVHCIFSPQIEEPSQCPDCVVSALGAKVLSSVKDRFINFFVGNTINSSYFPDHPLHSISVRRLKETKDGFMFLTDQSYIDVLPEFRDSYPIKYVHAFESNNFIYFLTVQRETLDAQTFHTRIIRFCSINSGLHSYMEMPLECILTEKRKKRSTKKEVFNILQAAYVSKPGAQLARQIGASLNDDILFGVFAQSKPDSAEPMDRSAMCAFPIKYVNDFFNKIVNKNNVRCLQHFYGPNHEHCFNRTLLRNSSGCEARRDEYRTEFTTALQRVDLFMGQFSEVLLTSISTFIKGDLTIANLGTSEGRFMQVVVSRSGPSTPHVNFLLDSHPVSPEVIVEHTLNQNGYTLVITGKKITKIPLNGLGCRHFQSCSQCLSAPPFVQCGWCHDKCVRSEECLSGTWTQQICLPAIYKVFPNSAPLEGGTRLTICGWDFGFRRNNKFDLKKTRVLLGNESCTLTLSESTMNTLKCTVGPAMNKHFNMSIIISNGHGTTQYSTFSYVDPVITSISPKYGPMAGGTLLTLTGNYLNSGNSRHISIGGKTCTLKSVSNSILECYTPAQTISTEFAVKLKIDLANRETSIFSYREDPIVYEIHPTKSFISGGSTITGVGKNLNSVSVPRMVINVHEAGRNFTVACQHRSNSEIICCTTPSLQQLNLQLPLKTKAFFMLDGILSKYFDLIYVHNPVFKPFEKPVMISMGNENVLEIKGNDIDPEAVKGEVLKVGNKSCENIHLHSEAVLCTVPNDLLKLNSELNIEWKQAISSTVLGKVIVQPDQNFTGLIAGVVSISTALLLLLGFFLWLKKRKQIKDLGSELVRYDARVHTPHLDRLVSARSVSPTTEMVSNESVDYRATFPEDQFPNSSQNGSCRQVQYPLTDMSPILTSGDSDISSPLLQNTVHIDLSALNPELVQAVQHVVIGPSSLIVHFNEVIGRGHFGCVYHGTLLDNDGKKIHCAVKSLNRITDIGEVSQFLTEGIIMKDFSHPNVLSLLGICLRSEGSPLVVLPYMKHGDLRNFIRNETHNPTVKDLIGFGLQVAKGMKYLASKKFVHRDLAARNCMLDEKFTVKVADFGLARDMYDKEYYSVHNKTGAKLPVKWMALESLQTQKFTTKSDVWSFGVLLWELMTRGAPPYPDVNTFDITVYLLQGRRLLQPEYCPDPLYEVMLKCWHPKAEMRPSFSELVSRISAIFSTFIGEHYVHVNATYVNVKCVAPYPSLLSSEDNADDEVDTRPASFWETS
Chain of Fibroblast growth factor receptor 1 (Homo sapiens) (P11362 22-822 limits assumed): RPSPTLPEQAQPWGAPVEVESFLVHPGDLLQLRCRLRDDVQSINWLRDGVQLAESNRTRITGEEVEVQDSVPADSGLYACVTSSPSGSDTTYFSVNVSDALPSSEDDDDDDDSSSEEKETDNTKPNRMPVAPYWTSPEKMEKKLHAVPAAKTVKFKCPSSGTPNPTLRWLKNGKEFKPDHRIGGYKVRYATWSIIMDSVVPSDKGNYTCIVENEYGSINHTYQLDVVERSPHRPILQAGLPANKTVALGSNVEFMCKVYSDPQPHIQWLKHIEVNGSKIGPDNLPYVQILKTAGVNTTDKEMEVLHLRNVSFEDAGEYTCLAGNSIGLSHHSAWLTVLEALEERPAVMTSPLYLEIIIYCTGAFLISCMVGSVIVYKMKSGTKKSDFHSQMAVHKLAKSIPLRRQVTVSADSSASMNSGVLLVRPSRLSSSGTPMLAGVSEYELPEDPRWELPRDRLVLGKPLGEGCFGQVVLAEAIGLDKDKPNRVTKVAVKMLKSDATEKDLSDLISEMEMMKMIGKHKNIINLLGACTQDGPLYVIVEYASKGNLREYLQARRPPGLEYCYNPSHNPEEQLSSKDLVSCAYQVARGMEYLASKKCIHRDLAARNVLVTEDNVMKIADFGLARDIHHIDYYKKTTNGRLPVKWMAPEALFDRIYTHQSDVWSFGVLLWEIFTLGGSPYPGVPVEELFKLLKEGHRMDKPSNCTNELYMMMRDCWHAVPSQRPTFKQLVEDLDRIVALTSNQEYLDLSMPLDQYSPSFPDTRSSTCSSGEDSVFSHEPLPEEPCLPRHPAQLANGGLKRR

Row | SMILES | IC50 [1] | other results
1 | O=[N+]([O-])c1cccc(Nc2nc(N3CCOCC3)nc3[nH]cnc23)c1 | 130 nM | 
2 | c1ccc(Cn2cnc3c(N4CCOCC4)nc(N4CCOCC4)nc32)cc1 | > 10000 nM | inhibition [2]: 16.4%
3 | Brc1ccc(Nc2nc(N3CCOCC3)nc3c2ncn3Cc2ccccc2)cc1 | > 10000 nM | inhibition [2]: 10.1%
4 | Cc1cccc(Nc2nc(N3CCN(CCO)CC3)nc3nc[nH]c23)c1 | 2550 nM | 
5 | Brc1ccc(Nc2nc(N3CCOCC3)nc3[nH]cnc23)cc1 | 450 nM | 
6 | Clc1ccc(Nc2nc(N3CCNCC3)nc3[nH]cnc23)cc1 | 1180 nM | 
7 | O=[N+]([O-])c1cccc(Nc2nc(N3CCN(CCO)CC3)nc3[nH]cnc23)c1 | 340 nM | 
8 | NS(=O)(=O)c1ccc(Nc2nc(N3CCNCC3)nc3[nH]cnc23)cc1 | 1820 nM | 
9 | NS(=O)(=O)c1cccc(Nc2nc(N3CCN(CCO)CC3)nc3nc[nH]c23)c1 | 340 nM | 
10 | OCCN1CCN(c2nc(Nc3ccccc3)c3nc[nH]c3n2)CC1 | 3140 nM | 
11 | COc1ccc(Nc2nc(N3CCNCC3)nc3[nH]cnc23)cc1 |  | inhibition [2]: 90.5%
12 | Cc1cccc(Nc2nc(N3CCNCC3)nc3[nH]cnc23)c1 |  | inhibition [2]: 86.6%
13 | OCCN1CCN(c2nc(Nc3ccc(Cl)cc3)c3[nH]cnc3n2)CC1 | 690 nM | 
14 | CC(=O)Nc1ccc(Nc2nc(N3CCNCC3)nc3nc[nH]c23)cc1 | 1050 nM | 
15 | c1ccc(Cn2cnc3c(N4CCOCC4)ncnc32)cc1 | > 10000 nM | inhibition [2]: 0%
16 | COc1cccc(Nc2nc(N3CCNCC3)nc3nc[nH]c23)c1 | 1210 nM | 
17 | NC(=O)c1ccc(Nc2nc(N3CCNCC3)nc3nc[nH]c23)cc1 | 2200 nM | 
18 | NS(=O)(=O)c1cccc(Nc2nc(N3CCOCC3)nc3[nH]cnc23)c1 | 120 nM | 
19 | NC(=O)c1ccc(Nc2nc(N3CCN(CCO)CC3)nc3[nH]cnc23)cc1 | 1220 nM | 
20 | Brc1ccc(Nc2nc(N3CCNCC3)nc3[nH]cnc23)cc1 | 1760 nM | 
21 | CC(=O)Nc1ccc(Nc2nc(N3CCOCC3)nc3[nH]cnc23)cc1 | 650 nM | 
22 | c1ccc(Cn2cnc3c(Nc4ccccc4)ncnc32)cc1 | > 10000 nM | inhibition [2]: 13.9%
23 | CC(=O)Nc1ccc(Nc2nc(N3CCN(CCO)CC3)nc3[nH]cnc23)cc1 | 1590 nM | 

Row | SMILES | IC50 [1] | other results
24 | COc1ccc(Nc2nc(N3CCOCC3)nc3c2ncn3Cc2ccccc2)cc1 | > 10000 nM | inhibition [2]: 16%
25 | NS(=O)(=O)c1ccc(Nc2nc(N3CCN(CCO)CC3)nc3nc[nH]c23)cc1 | 260 nM | 
26 | Cc1cccc(Nc2nc(N3CCOCC3)nc3nc[nH]c23)c1 | 830 nM | 
27 | O=[N+]([O-])c1cccc(Nc2nc(N3CCNCC3)nc3nc[nH]c23)c1 | 950 nM | 
28 | NS(=O)(=O)c1cccc(Nc2nc(N3CCNCC3)nc3[nH]cnc23)c1 | 100 nM | 
29 | NC(=O)c1ccc(Nc2nc(N3CCOCC3)nc3nc[nH]c23)cc1 | 2010 nM | 
30 | COc1ccc(Nc2nc(N3CCOCC3)nc3[nH]cnc23)cc1 | 130 nM | 
31 | COc1cccc(Nc2nc(N3CCOCC3)nc3[nH]cnc23)c1 | 930 nM | 
32 | Cc1cccc(Nc2nc(N3CCNCC3)nc3nc[nH]c23)c1 | 2420 nM | 
33 | COc1cccc(Nc2nc(N3CCN(CCO)CC3)nc3nc[nH]c23)c1 | 1200 nM | 
34 | COc1ccc(Nc2nc(N3CCN(CCO)CC3)nc3nc[nH]c23)cc1 | 1330 nM | 
35 | COc1ccc(Nc2nc(N3CCNCC3)nc3c2ncn3Cc2ccccc2)cc1 | > 10000 nM | inhibition [2]: 22.5%
36 | O=[N+]([O-])c1ccc(Nc2nc(N3CCN(CCO)CC3)nc3nc[nH]c23)cc1 | 780 nM | 
37 | O=[N+]([O-])c1ccc(Nc2nc(N3CCNCC3)nc3[nH]cnc23)cc1 | 1400 nM | 
38 | Clc1ccc(Nc2nc(N3CCOCC3)nc3nc[nH]c23)cc1 | 340 nM | 
39 | c1ccc(Cn2cnc3c(Nc4ccccc4)nc(N4CCOCC4)nc32)cc1 | > 10000 nM | inhibition [2]: 20.2%
40 | NS(=O)(=O)c1ccc(Nc2nc(N3CCOCC3)nc3[nH]cnc23)cc1 | 20 nM | inhibition [3]: 48.7%; inhibition [4]: 47.2%; inhibition [5]: 43.1%; inhibition [6]: 17.2%; inhibition [7]: 11.5%; inhibition [8]: 43.2%; inhibition [9]: 0%; inhibition [10]: Dose-dependent effect; Activity [11]: > 95%; inhibition [12]: 83.1%; inhibition [13]: Dose-dependent effect; inhibition [14]: 73.4%; inhibition [15]: 48.7%; inhibition [16]: 4.1%; IC50 [17]: 6000 nM; inhibition [18]: Dose-dependent effect; inhibition [19]: Dose-dependent effect; IC50 [20]: 1350 nM
41 | c1ccc(Cn2cnc3c(Nc4ccccc4)nc(N4CCNCC4)nc32)cc1 | > 10000 nM | inhibition [2]: 35.8%
42 | COc1ccc(Nc2nc(N3CCNCC3)nc3nc[nH]c23)cc1 | 2430 nM | 
43 | O=[N+]([O-])c1ccc(Nc2nc(N3CCOCC3)nc3nc[nH]c23)cc1 | 390 nM | 
44 | Brc1ccc(Nc2ncnc3c2ncn3Cc2ccccc2)cc1 | > 10000 nM | inhibition [2]: 6.9%
45 | c1ccc(Nc2nc(N3CCOCC3)nc3[nH]cnc23)cc1 | 750 nM | 
